Test results: ChEMBL document CHEMBL1123002, “Resolution of 5,6-dihydroxy-2-(N,N-di-n-propylamino)tetralin in relation to the structural and stereochemical requirements for centrally acting dopamine agonists” (J Med Chem, 1985)

Experiments:
[1] = system: Rattus norvegicus; assay: In vivo dopaminergic activity was assessed by measuring the decrease of DA metabolite (HVA) levels in rat brain at dose 0.5 umol/kg; assay type: functional; set-up: scale not given: the % may be the effect or the level left
Outline: (§1)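 Female Wistar-derived rats (160–220 g) given drug ip in saline with 0.1% sodium bisulfite. Killed by decapitation 40 min later. Striata dissected, frozen on dry ice, stored at -80 °C, then homogenized in 0.1 M perchloric acid and centrifuged. DA, HVA and DOPAC in the supernatant measured by Sephadex G10 cleanup and reverse-phase HPLC with amperometric detection, compared against controls.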

[2] = system: Rattus norvegicus; assay: In vivo dopaminergic activity was assessed by measuring the decrease of DA metabolite (DOPAC) levels in rat brain at dose 0.5 umol/kg; assay type: functional; set-up: scale not given: the % may be the effect or the level left; outline: as §1
[3] = system: Rattus norvegicus; assay: In vivo dopaminergic activity was assessed by measuring the decrease of DA metabolite (DOPAC) levels in rat brain at dose 0.25 umol/kg; assay type: functional; set-up: scale not given: the % may be the effect or the level left; outline: as §1
[4] = system: Rattus norvegicus; assay: In vivo dopaminergic activity was assessed by measuring the decrease of DA […] levels in rat brain at dose 0.5 umol/kg; assay type: functional; set-up: scale not given: the % may be the effect or the level left; outline: as §1
[5] = system: Rattus norvegicus; assay: In vivo dopaminergic activity was assessed by measuring the decrease of DA […] levels in rat brain at dose 0.25 umol/kg; assay type: functional; set-up: scale not given: the % may be the effect or the level left; outline: as §1
[6] = system: Rattus norvegicus; assay: In vivo dopaminergic activity was assessed by measuring the decrease of DA metabolite (HVA) levels in rat brain at dose 0.25 umol/kg; assay type: functional; set-up: scale not given: the % may be the effect or the level left; outline: as §1
[7] = target: Dopamine receptor; assay: Inhibitory activity against [3H]NPA binding (0.45) to dopamine receptors in striata of female wistar rats; assay type: protein assay
Outline: (§2)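 Rat striatal membranes prepared in 15 mM Tris-HCl with 1 mM EDTA and 0.01% ascorbate, pH 7.5, washed by repeated 35000g spins. Incubated in triplicate for 30 min at 25 °C with 0.46 nM [³H]NPA and competitor over 10⁻¹¹–10⁻⁵ M. Nonspecific binding defined with 10⁻⁶ M (+)-butaclamol. Bound label collected on GF/B filters and counted by scintillation. IC50 from log-probit analysis of at least three determinations.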

[8] = system: Rattus norvegicus; assay: In vivo dopaminergic activity was assessed by scoring stereotyped behavior in rats at dose 0.25 umol/kg; assay type: functional
Outline: (§3)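 Rats dosed ip with drug in saline containing 0.1% sodium bisulfite. Stereotyped behaviour scored over 30 min after injection by a published rating method.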

[9] = target: Dopamine receptor; assay: Inhibitory activity against [3H]NPA binding (0.45) to dopamine receptor in striata of female wistar rats; assay type: protein assay; outline: as §2
[10] = system: Rattus norvegicus; assay: In vivo dopaminergic activity was assessed by scoring stereotyped behavior in rats at dose 0.5 umol/kg; assay type: functional; outline: as §3
[11] = system: Rattus norvegicus; assay: In vivo dopaminergic activity was assessed by measuring the decrease of DA metabolite (HVA) levels in rat brain at dose 10 umol/kg; assay type: functional; set-up: scale not given: the % may be the effect or the level left; outline: as §1
[12] = system: Rattus norvegicus; assay: In vivo dopaminergic activity was assessed by measuring the decrease of DA metabolite (DOPAC) levels in rat brain at dose 10 umol/kg; assay type: functional; set-up: scale not given: the % may be the effect or the level left; outline: as §1
[13] = system: Rattus norvegicus; assay: In vivo dopaminergic activity was assessed by measuring the decrease of DA metabolite (DOPAC) levels in rat brain at dose 5 umol/kg; assay type: functional; set-up: scale not given: the % may be the effect or the level left; outline: as §1
[14] = system: Rattus norvegicus; assay: In vivo dopaminergic activity was assessed by scoring stereotyped behavior in rats at dose 10 umol/kg; assay type: functional; outline: as §3
[15] = system: Rattus norvegicus; assay: In vivo dopaminergic activity was assessed by scoring stereotyped behavior in rats at dose 5 umol/kg; assay type: functional; outline: as §3
[16] = system: Rattus norvegicus; assay: In vivo dopaminergic activity was assessed by measuring the decrease of DA […] levels in rat brain at dose 10 umol/kg; assay type: functional; set-up: scale not given: the % may be the effect or the level left; outline: as §1
[17] = system: Rattus norvegicus; assay: In vivo dopaminergic activity was assessed by measuring the decrease of DA metabolite (HVA) levels in rat brain at dose 5 umol/kg; assay type: functional; set-up: scale not given: the % may be the effect or the level left; outline: as §1
[18] = system: Rattus norvegicus; assay: In vivo dopaminergic activity was assessed by measuring the decrease of DA […] levels in rat brain at dose 5 umol/kg; assay type: functional; set-up: scale not given: the % may be the effect or the level left; outline: as §1

| SMILES | Control [1] | Control [2] | Control [3] | Control [4] | Control [5] | Control [6] | IC50 [7] | Stereotypy score [8] | IC50 [9] | Stereotypy score [10] | Control [11] | Control [12] | Control [13] | Stereotypy score [14] | Stereotypy score [15] | Control [16] | Control [17] | Control [18] |
| --- | --- | --- | --- | --- | --- | --- | --- | --- | --- | --- | --- | --- | --- | --- | --- | --- | --- | --- |
| CCCN(CCC)C1CCc2c(ccc(O)c2O)C1 (racemic) | 47.6% | 58.5% | 61% | 114.9% | 103% | 36.2% | 4 nM | – | – | – | – | – | – | – | – | – | – | – |
| CCCN(CCC)C1CCc2c(ccc(O)c2O)C1 (single isomer, unassigned; (-)) | <42.6% | <58% | <53.7% | 114.2% | 98.4% | <42.5% | – | 4 | 2.5 nM | 4 | – | – | – | – | – | – | – | – |
| CCCN(CCC)C1CCc2c(ccc(O)c2O)C1 (single isomer, unassigned; (+)) | 86.5% | 93.3% | – | 109.4% | – | – | – | – | 400 nM | 0 | <41.2% | <60.1% | 68.9% | 3 | 3 | <125.8% | <48.6% | 115% |
